Source: publication PMC7388746 (Toxicon : official journal of the International Society on …, 2020)
Positions of bridges follow the written chain, without caps; N, C: chain ends. Residues, ends and D or L forms follow the SMILES beside them.

Legend:
TRPV1 [1] = conditions: cited from earlier work
TRPV1 [2] = conditions: animal studies, ref Kaszas et al., 2012, Lebovitz et al.; cited from earlier work
[3] = molecular target: T1, TRPV1 channels expressed in HEK293T cells (murine TRPV1, E571A, C-terminal eYFP) (Mus musculus, UniProt Q704Y3, E571A); experiment: TRPV1 desensitization on prolonged application and recovery; assay type: cell-based; conditions: RhTx2 300 μM vs RhTx 10 μM
T1 sequence (Q704Y3 whole entry E571A, the tested form may be a part): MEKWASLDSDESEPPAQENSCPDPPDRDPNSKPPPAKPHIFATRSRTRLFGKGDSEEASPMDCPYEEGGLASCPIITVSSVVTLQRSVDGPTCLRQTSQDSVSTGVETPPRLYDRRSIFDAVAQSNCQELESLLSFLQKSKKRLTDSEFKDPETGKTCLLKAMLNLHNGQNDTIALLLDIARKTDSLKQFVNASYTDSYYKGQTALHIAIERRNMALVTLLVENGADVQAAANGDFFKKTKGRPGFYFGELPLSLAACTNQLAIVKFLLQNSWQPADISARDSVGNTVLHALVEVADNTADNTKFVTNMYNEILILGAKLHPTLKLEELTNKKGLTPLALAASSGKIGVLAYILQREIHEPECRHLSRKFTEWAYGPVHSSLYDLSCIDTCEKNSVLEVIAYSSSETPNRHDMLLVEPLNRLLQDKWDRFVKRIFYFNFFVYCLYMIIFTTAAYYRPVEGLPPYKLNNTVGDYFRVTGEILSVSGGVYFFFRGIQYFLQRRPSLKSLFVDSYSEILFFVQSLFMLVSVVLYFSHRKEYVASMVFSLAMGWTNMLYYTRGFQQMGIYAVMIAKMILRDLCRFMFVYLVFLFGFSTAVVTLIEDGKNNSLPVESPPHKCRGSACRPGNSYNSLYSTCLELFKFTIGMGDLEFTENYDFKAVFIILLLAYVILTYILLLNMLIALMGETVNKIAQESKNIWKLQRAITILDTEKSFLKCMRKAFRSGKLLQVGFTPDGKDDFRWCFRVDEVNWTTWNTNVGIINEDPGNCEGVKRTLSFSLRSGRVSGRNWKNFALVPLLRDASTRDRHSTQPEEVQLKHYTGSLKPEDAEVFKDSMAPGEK

[4] = molecular target: T1, TRPV1 channels expressed in HEK293T cells (murine TRPV1, E571A, C-terminal eYFP); experiment: Patch-clamp activation of TRPV1, extracellular perfusion; assay type: cell-based
TRPV3 = experiment: Whole-cell patch-clamp of TRPV3; assay type: cell-based; conditions: n = 4
In short: (§1)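 Channels transiently expressed in HEK293T cells (DMEM, 10% FBS, 37 °C, 5% CO2; Lipofectamine 3000) and recorded 24–48 h after transfection. Whole-cell, ~4 MΩ pipettes, 60% series-resistance compensation. Bath and pipette: 130 mM NaCl, 10 mM glucose, 0.2 mM EDTA, 3 mM HEPES pH 7.2. Sampled 10 kHz, filtered 2.9 kHz, 22 °C, rapid gravity perfusion. Mean ± SEM.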

[5] = molecular target: T1, TRPV1 channels expressed in HEK293T cells (murine TRPV1, E571A, C-terminal eYFP); experiment: Single-channel recording of TRPV1; assay type: cell-based; conditions: outside-out; 300 μM RhTx2, on first perfusion
TRPV2 = experiment: Whole-cell patch-clamp of TRPV2; assay type: cell-based; conditions: n = 4
In short: as §1

[6] = molecular target: T1, TRPV1 channels expressed in HEK293T cells (murine TRPV1, E571A, C-terminal eYFP); experiment: Inside-out patch-clamp of TRPV1, intracellular perfusion; assay type: cell-based

CCOC(=O)C1=C(c2ccccc2)NC(C)=C(C(=O)SCCOC)C1CC (stereo not drawn) [MRS1477]
TRPV1 allosteric modulation, literature (in words) (TRPV1 [1]; ref Kaszas et al., 2012, Lebovitz et al.): positively and allosterically modulate the ligand activation of TRPV1
analgesic effect and side effects, literature (in words) (TRPV1 [2]): analgesic effects without side effects such as hyperthermia

CC[C@H](C)[C@H](NC(=O)[C@@H]1CSSC[C@@H]2NC(=O)[C@H]([C@@H](C)O)NC(=O)[C@H](C(C)C)NC(=O)CNC(=O)[C@H](CC(N)=O)NC(=O)[C@@H](NC(=O)[C@@H]3CCCN3C(=O)[C@H](CC(N)=O)NC(=O)[C@H](CC(N)=O)NC(=O)[C@H](CC(C)C)NC(=O)[C@H](Cc3ccc(O)cc3)NC(=O)[C@H](CCCCN)NC(=O)[C@H](CO)NC(=O)[C@@H](N)CC(N)=O)CSSC[C@H](NC(=O)[C@H](CCCNC(=N)N)NC(=O)[C@H](Cc3ccc(O)cc3)NC(=O)CNC(=O)[C@H](CO)NC(=O)[C@@H]3CCCN3C2=O)C(=O)N[C@@H](CO)C(=O)N[C@@H]([C@@H](C)CC)C(=O)N[C@@H](C(C)C)C(=O)N[C@@H](CC(=O)O)C(=O)N[C@@H](CCCCN)C(=O)N[C@@H](CCC(N)=O)C(=O)N1)C(=O)N[C@@H](CCCCN)C(=O)N[C@@H](CCCCN)C(=O)N[C@@H](CCC(=O)O)C(=O)O [RhTx2] (H-NSKYLNNPCNGVTCPSGYRCSIVDKQCIKKE-OH; disulfide 9-20, 14-27; N-terminus and C-terminus assumed)
steady state open probability in the desensitized state (in words) [3]: significantly lower than that of RhTx
change in EC50, RhTx2 vs RhTx (fold) ([4]; EC50 of RhTx2 relative to RhTx, apparent binding affinity much lower): ~100 fold
selectivity (in words) ([4]; TRPV1 vs TRPV2 and TRPV3, whole-cell, n = 4 per channel): selective for TRPV1 channel
TRPV1 activation (in words) ([4]; perfused from extracellular side, whole-cell recording, HEK293T): robustly activated TRPV1
current activation in TRPV3 compared with TRPV1 (in words) (TRPV3): much smaller
initial single-channel opening (in words) [5]: strong channel opening
current activation in TRPV2 compared with TRPV1 (in words) (TRPV2): much smaller

CC[C@H](C)[C@H](NC(=O)[C@@H]1CSSC[C@@H]2NC(=O)[C@H]([C@@H](C)O)NC(=O)[C@H](C(C)C)NC(=O)CNC(=O)[C@H](CC(N)=O)NC(=O)[C@@H](NC(=O)[C@@H]3CCCN3C(=O)[C@H](CC(N)=O)NC(=O)[C@H](CC(N)=O)NC(=O)[C@@H](N)CC(C)C)CSSC[C@H](NC(=O)[C@H](CCCNC(=N)N)NC(=O)[C@H](Cc3ccc(O)cc3)NC(=O)CNC(=O)[C@H](CO)NC(=O)[C@@H]3CCCN3C2=O)C(=O)N[C@@H](CO)C(=O)N[C@@H]([C@@H](C)CC)C(=O)N[C@@H](C(C)C)C(=O)N[C@@H](CC(=O)O)C(=O)N[C@@H](CCCCN)C(=O)N[C@@H](CCC(N)=O)C(=O)N1)C(=O)N[C@@H](CCCCN)C(=O)N[C@@H](CCCCN)C(=O)N[C@@H](CCC(=O)O)C(=O)O [RhTx] (H-LNNPCNGVTCPSGYRCSIVDKQCIKKE-OH; disulfide 5-16, 10-23; N-terminus and C-terminus assumed)
mechanism of TRPV1 desensitization, literature (in words) (TRPV1 [1]; ref Yang et al., 2015, Luo et al., 2019): mechanistically similar to the heat desensitization
TRPV1 activation, literature (in words) (TRPV1 [1]; ref Yang et al., 2015): strongly activates TRPV1
binding site on TRPV1, literature (in words) (TRPV1 [1]; ref Yang et al., 2015): binds to the outer pore region above the pore helix

COc1cc(CNC(=O)CCCC/C=C/C(C)C)ccc1O [capsaicin]
TRPV1 activation by intracellular application (in words) [6]: robustly activated

Oc1cc2c(cc1O)CN(C(=S)NCCc1ccc(Cl)cc1)CCC2 [capsazepine]
block of RhTx2 activation of TRPV1 (in words) [4]: cannot be blocked
mode of inhibition vs capsaicin, literature (in words) (TRPV1 [1]; ref Cao et al., 2013, Yang et al., 2015): competitive inhibitor
